Measured values of several laboratories.
Compare with care: the assays were run in different laboratories.
Mode: inhibitor
CYP1A2: Cytochrome P450 1A2 (CYP1A2, Homo sapiens, UniProt P05177)
SLCO1B1: Solute carrier organic anion transporter family member 1B1 (SLCO1B1, Homo sapiens, UniProt Q9Y6L6)

CC(=O)O[C@H]1[C@H](O[C@H]2CC[C@]34C[C@]35CC[C@]3(C)[C@@H]([C@@]6(C)CC[C@@H](C(C)(C)O)O6)[C@@H](O)C[C@@]3(C)[C@@H]5C[C@H](O[C@@H]3O[C@H](CO)[C@@H](O)[C@H](O)[C@H]3O)[C@H]4C2(C)C)OC[C@@H](OC(C)=O)[C@@H]1O
IC50 (CYP1A2; enzyme activity; human, liver microsomes): > 200 µM

CC[C@H](C)[C@@H]([C@@H](CC(=O)N1CCC[C@H]1[C@H](OC)[C@@H](C)C(=O)N[C@@H](Cc1ccccc1)C(=O)NCCCO)OC)N(C)C(=O)[C@@H](NC(=O)[C@H](C(C)C)N(C)C)C(C)C
Ki (Cytochrome P450 3A4 (CYP3A4, Homo sapiens, UniProt P08684); enzyme activity): 21.8 µM

NC/C(=C\F)COc1cccc(Cn2c(=S)[nH]c(=O)c3[nH]cnc32)c1
inhibition (SLCO1B1; transporter uptake; 30 µM): < 50%

CC(C)(O)[C@@H]1CC[C@](C)([C@H]2[C@@H](O)C[C@@]3(C)[C@@H]4C[C@H](O[C@@H]5O[C@H](CO)[C@@H](O)[C@H](O)[C@H]5O)[C@H]5C(C)(C)[C@@H](O[C@@H]6OC[C@@H](O)[C@H](O)[C@H]6O)CC[C@@]56C[C@@]46CC[C@]23C)O1
IC50 (CYP1A2; enzyme activity; human, liver microsomes): > 200 µM

CSc1ccccc1C(=O)NCCn1cc(C(=O)NCc2cccc(C)n2)c(=O)c2cc3c(cc21)OC(F)(F)O3
IC50 (CYP1A2; enzyme activity; human, liver microsomes; 20 min, without NADPH, with preincubation): > 100 µM

O=C(CCCCCCC(=O)Nc1ccccc1)NO
IC50 (CYP1A2; enzyme activity, fluorescence): 7.28 µM

CSc1ccccc1C(=O)NCCn1cc(C(=O)NCc2cccc(C)n2)c(=O)c2cc3c(cc21)OCO3
IC50 (CYP1A2; enzyme activity; human, liver microsomes; 20 min, without NADPH, with preincubation): > 100 µM

O=C(O)COc1cccc(-c2nc(Nc3ccc4[nH]ncc4c3)c3ccccc3n2)c1
IC50 (SLCO1B1; transporter uptake, radiometric): 0.39 µM
